According to ChEMBL document CHEMBL4004786, “Nanomolar Antimalarial Agents against Chloroquine-Resistant Plasmodium falciparum from Medicinal Plants and Their Structure-Activity Relationships” (J Nat Prod, 2017):

How the values were obtained:
Plasmodium falciparum = assay: Antimalarial activity against chloroquine-resistant Plasmodium falciparum Dd2 assessed as parasite growth inhibition after 72 hrs by SYBR Green 1 assay; format: functional; details: Dd2, 72 h
Procedure, shortened: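 Viability was read by SYBR Green I DNA quantitation and normalized to DMSO-treated untreated controls. IC50 came from nonlinear regression, averaging at least three independent experiments run in triplicate, with standard deviations.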

[1] = Selectivity index, ratio of IC50 for human WI38 cells to IC50 for chloroquine-resistant Plasmodium falciparum Dd2; format: toxicity; details: read-out: Ratio IC50
WI-38 = assay: Cytotoxicity against human WI38 cells after 24 hrs by resazurin assay; details: WI-38, 24 h

| Structure (SMILES) | IC50 (Plasmodium falciparum) [nM] | selectivity ratio [1] | IC50 (WI-38) [nM] |
| --- | --- | --- | --- |
| COC(=O)CCC(=O)OCC1=C2C[C@H]3[C@](O)(COC(=O)/C=C(\C)CO)[C@H]4C[C@H]4[C@]3(C)[C@@H]3CC4=C5[C@H](/C(=C(\C)C(=O)OC)C(=O)[C@H](O)[C@@]5(C)[C@@H]5C[C@H]45)[C@]23OC1=O | 1.1 | 4900 | 5390 |
| COC(=O)/C(C)=C1\C(=O)[C@H](O)[C@]2(C)C3=C(C[C@@H]4[C@]5(OC(=O)C6=C5C[C@H]5[C@](O)(COC(=O)/C=C(\C)COC(=O)CCC(=O)OC6)[C@H]6C[C@H]6[C@]45C)[C@H]31)[C@H]1C[C@H]12 [SHIZUKAOL F] | 11 | 21 | 230 |
| COC(=O)CCC(=O)OCC1=C2C[C@H]3[C@](O)(COC(=O)/C=C(\C)C=O)[C@H]4C[C@H]4[C@]3(C)[C@@H]3CC4=C5[C@H](/C(=C(\C)C(=O)OC)C(=O)[C@H](O)[C@@]5(C)[C@@H]5C[C@H]45)[C@]23OC1=O | 5.2 | 1700 | 8840 |
| C/C=C(\C)C(=O)OC[C@]1(O)[C@H]2CC3=C(CO)C(=O)O[C@@]34[C@@H]3C5=C(C[C@H]4[C@@]2(C)[C@@H]2C[C@@H]21)[C@H]1C[C@H]1[C@]5(C)[C@@H](O)C(=O)/C3=C(\C)C(=O)OC | 21 | 37 | 770 |
| COC(=O)/C(C)=C1/C(=O)[C@H](O)[C@]2(C)C3=C(C[C@@H]4[C@]5(OC(=O)C6=C5C[C@H]5[C@](O)(COC(=O)/C=C(\C)COC(=O)CCC(=O)OC6)[C@H]6C[C@H]6[C@]45C)[C@H]31)[C@H]1C[C@H]12 | 46 | 27 | 1240 |
| COC(=O)/C(C)=C1\C(=O)[C@H](O)[C@]2(C)C3=C(C[C@@H]4[C@]5(OC(=O)C(CO)=C5C[C@H]5[C@](O)(COC(C)=O)[C@H]6C[C@H]6[C@]45C)[C@H]31)[C@H]1C[C@H]12 | 100 | 100 | 10000 |
| COC(=O)/C(C)=C1\C(=O)[C@H](O)[C@]2(C)C3=C(C[C@@H]4[C@]5(OC(=O)C(C)=C5C[C@H]5[C@](O)(COC(=O)/C=C(\C)CO)[C@H]6C[C@H]6[C@]45C)[C@H]31)[C@H]1C[C@H]12 | 96 | 46 | 4450 |
| COC(=O)CCC(=O)OC/C(C)=C/C(=O)OC[C@]1(O)[C@H]2C[C@H]2[C@]2(C)[C@@H]3C[C@@]4(OO)C5=C(/C(=C(\C)C(=O)OC)C(=O)[C@H](O)[C@@]5(C)[C@@H]5C[C@@H]54)[C@@]34OC(=O)C(CO)=C4C[C@@H]12 | 30 | 18 | 530 |
| C=C1C(=O)O[C@]23C4=C5C(=O)[C@H](O)[C@]6(C)C4=C(C[C@H]2[C@]2(C)C(C[C@]13[C@]5(C)C(=O)OC)[C@](O)(COC(=O)/C(C)=C/COC(=O)CCC(=O)OC)[C@H]1C[C@H]12)[C@H]1C[C@H]16 (stereo not given in full) | 99 | 157 | 15500 |
| COC(=O)/C(C)=C1\C(=O)[C@H](O)[C@]2(C)C3=C(C[C@@H]4[C@]5(OC(=O)C(COC(=O)C[C@H](O)C(=O)OC)=C5C[C@H]5[C@](O)(COC(=O)/C(C)=C/CO)[C@H]6C[C@H]6[C@]45C)[C@H]31)[C@H]1C[C@H]12 | 7.2 | 561 | 4040 |
